# Measured values taken from ChEMBL document CHEMBL3400013, “Synthesis and biological activity evaluation of hydrazone derivatives based on a Tröger's base skeleton” (Bioorg Med Chem, 2015).
# Calls of active or inactive are those of the source. The rule behind the calls is not given here.
# What was measured:
# CEM-DNR = experiment: Selectivity index, ratio of IC50 for human MRC5 cells to IC50 for human CEM-DNR cells; format: functional
# K562 [1] = experiment: Selectivity index, ratio of IC50 for human MRC5 cells to IC50 for human K562 cells; format: functional
# MRC5 [2] = experiment: Selectivity index, ratio of IC50 for human MRC5 cells to IC50 for human K562-TAX cells; format: functional
# A549 [3] = experiment: Selectivity index, ratio of IC50 for human MRC5 cells to IC50 for human A549 cells; format: functional
# HCT-116 = experiment: Selectivity index, ratio of IC50 for human MRC5 cells to IC50 for human p53-/- HCT116 cells; format: functional
# K562 [4] = experiment: Cytostatic activity against human K562 cells after 72 hrs by MTT assay; format: functional, cell-based; conditions: K562, 72 h
# Procedure, shortened: (§1)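 Cells were seeded at 25,000–30,000 per well and pre-incubated for 24 h at 37°C in 5% CO2. Four-fold compound dilutions were added in duplicate and incubated for 72 h. MTT was added for 1–4 h, and formazan was dissolved in 10% aq SDS (pH 5.5) overnight at 37°C. OD was read at 540 nm. IC50 came from dose-response curves, mean ± SD of eight independent experiments.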
# A549 [5] = experiment: Cytostatic activity against human A549 cells after 72 hrs by MTT assay; format: functional, cell-based; conditions: A549, 72 h; procedure, shortened: as §1
# MRC5 [6] = experiment: Cytostatic activity against human MRC5 cells after 72 hrs by MTT assay; format: ADME, cell-based; conditions: MRC5, 72 h; procedure, shortened: as §1
# CCRF-CEM [7] = experiment: Induction of apoptosis in human CCRF-CEM cells assessed as apoptotic cells at 5 times IC50 after 24 hrs by propidium iodide staining-based flow cytometry; format: functional
# Procedure, shortened: (§2)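 Cells were then fixed in 70% ethanol, washed in hypotonic citrate buffer, treated with RNase (50 µg/mL) and stained with propidium iodide. Flow cytometry used a 488 nm laser. Apoptosis was scored as the percentage of particles with propidium content below G0/G1.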
# CCRF-CEM [8] = experiment: Cell cycle arrest in human CCRF-CEM cells assessed as accumulation at G2/M phase at IC50 after 24 hrs by propidium iodide staining-based flow cytometry; format: functional; procedure, shortened: as §2
# CCRF-CEM [9] = experiment: Cell cycle arrest in human CCRF-CEM cells assessed as accumulation at G2/M phase at 5 times IC50 after 24 hrs by propidium iodide staining-based flow cytometry; format: functional; procedure, shortened: as §2
# CCRF-CEM [10] = experiment: Induction of apoptosis in human CCRF-CEM cells assessed as inhibition of DNA synthesis at IC50 after 24 hrs by propidium iodide/BrdU staining by flow cytometry; format: functional; parameters: scale not given: the % may be the effect or the level left
# CCRF-CEM [11] = experiment: Induction of apoptosis in human CCRF-CEM cells assessed as inhibition of DNA synthesis at 5 times IC50 after 24 hrs by propidium iodide/BrdU staining by flow cytometry; format: functional; parameters: scale not given: the % may be the effect or the level left
# CCRF-CEM [12] = experiment: Induction of apoptosis in human CCRF-CEM cells assessed as inhibition of RNA synthesis at 5 times IC50 after 24 hrs by propidium iodide/BrU staining by flow cytometry; format: functional; parameters: scale not given: the % may be the effect or the level left
# Staphylococcus aureus = experiment: Antimicrobial activity against Staphylococcus aureus CCM 3953 up to 200 uM after 24 to 48 hrs by broth microdilution method; format: functional, organism-based
# [13] = test system: Staphylococcus haemolyticus; experiment: Antimicrobial activity against methicillin-resistant Staphylococcus haemolyticus A1/16568 up to 200 uM after 24 to 48 hrs by broth microdilution method; format: functional, organism-based
# Candida parapsilosis = experiment: Antifungal activity against Candida parapsilosis up to 200 uM after 24 to 48 hrs by broth microdilution method; format: functional, organism-based
# [14] = Metal chelating activity of the compound assessed as formation of Fe3+ complex by UV-vis spectrometry; format: physicochemical
# [15] = Metal chelating activity of the compound assessed as formation of Fe2+ complex by UV-vis spectrometry; format: physicochemical
# CCRF-CEM [16] = experiment: Induction of apoptosis in human CCRF-CEM cells assessed as inhibition of RNA synthesis after 24 hrs by propidium iodide/BrU staining by flow cytometry; format: functional, cell-based
Structure (SMILES),Ratio IC50 (CEM-DNR),Ratio IC50 (K562 [1]),Ratio IC50 (MRC5 [2]),Ratio IC50 (A549 [3]),Ratio IC50 (HCT-116),IC50 (K562 [4]) [nM],IC50 (A549 [5]) [nM],IC50 (MRC5 [6]) [nM],Activity (CCRF-CEM [7]) [%],Activity (CCRF-CEM [8]) [%],Activity (CCRF-CEM [9]) [%],Activity (CCRF-CEM [10]) [%],Activity (CCRF-CEM [11]) [%],Activity (CCRF-CEM [12]) [%],Activity (Staphylococcus aureus),Activity [13],Activity (Candida parapsilosis),Activity [14],Activity [15],inhibition (CCRF-CEM [16])
O=C(NN=C(c1ccccn1)c1ccccn1)c1ccc2c3c(ccc2c1)N1Cc2c(ccc4cc(C(=O)NN=C(c5ccccn5)c5ccccn5)ccc24)N(C3)C1,0.7,2.4,2.8,0.8,2,640,2030,1030,24.51,10.49,28.23,57.31,55.69,55.9,inactive,inactive,inactive,Active,Not Active,
O=C(N/N=C/c1cc(O)ccc1O)c1ccc2c3c(ccc2c1)N1Cc2c(ccc4cc(C(=O)N/N=C/c5cc(O)ccc5O)ccc24)N(C3)C1,1.4,8,13.8,20.9,29,440,170,550,9.74,17.9,20.46,50.15,55.96,43.16,inactive,inactive,inactive,Active,Not Active,
O=C(N/N=C/c1ccccc1O)c1ccc2c3c(ccc2c1)N1Cc2c(ccc4cc(C(=O)N/N=C/c5ccccc5O)ccc24)N(C3)C1,0.1,0.6,0.4,0.3,1.7,580,980,390,50.23,19.09,18.92,50.71,5.94,83.92,inactive,inactive,inactive,Active,Not Active,
COC(=O)c1ccc(O)c(/C=N/NC(=O)c2ccc3c4c(ccc3c2)N2Cc3c(ccc5cc(C(=O)N/N=C/c6cc(C(=O)OC)ccc6O)ccc35)N(C4)C2)c1,3.2,9.4,4.3,7.7,9.7,9760,11900,95400,14.56,12.83,13.26,46.43,54.61,21.03,inactive,inactive,inactive,Active,Not Active,
O=C(N/N=C/c1nccc2ccccc12)c1ccc2c3c(ccc2c1)N1Cc2c(ccc4cc(C(=O)N/N=C/c5nccc6ccccc56)ccc24)N(C3)C1,15.9,121.9,9.9,5.4,4,820,18600,> 100000,10.73,15.35,13.57,52.93,43.36,16.94,inactive,inactive,inactive,Active,Not Active,Dose-dependent effect
O=C(N/N=C/c1cc(F)ccc1O)c1ccc2c3c(ccc2c1)N1Cc2c(ccc4cc(C(=O)N/N=C/c5cc(F)ccc5O)ccc24)N(C3)C1,9.8,18.1,17.6,33.6,51,2300,1240,29000,58.01,13.05,16.49,13.69,1.54,4.37,inactive,inactive,inactive,Active,Not Active,Dose-dependent effect
COc1ccc(O)c(/C=N/NC(=O)c2ccc3c4c(ccc3c2)N2Cc3c(ccc5cc(C(=O)N/N=C/c6cc(OC)ccc6O)ccc35)N(C4)C2)c1,13.3,357.2,137.7,123.2,495,80,230,110,21.74,15.97,12.4,50.98,31.78,56.37,inactive,inactive,inactive,Active,Not Active,
Cc1ccc(O)c(/C=N/NC(=O)c2ccc3c4c(ccc3c2)N2Cc3c(ccc5cc(C(=O)N/N=C/c6cc(C)ccc6O)ccc35)N(C4)C2)c1,0.1,0.5,0.4,0.9,1.1,900,540,270,54.07,14.65,14.79,38.67,5.17,26.44,inactive,inactive,inactive,Active,Not Active,
